In publication PMC4085604 (Scientific Reports, 2014):

B1: His6-trigger factor: trigger factor (N-terminal His-tag) (protein, UniProt P0A850 1-432, looked up)
Trigger factor: MQVSVETTQGLGRRVTITIAADSIETAVKSELVNVAKKVRIDGFRKGKVPMNIVAQRYGASVRQDVLGDLMSRNFIDAIIKEKINPAGAPTYVPGEYKLGEDFTYSVEFEVYPEVELQGLEAIEVEKPIVEVTDADVDGMLDTLRKQQATWKEKDGAVEAEDRVTIDFTGSVDGEEFEGGKASDFVLAMGQGRMIPGFEDGIKGHKAGEEFTIDVTFPEEYHAENLKGKAAKFAINLKKVEERELPELTAEFIKRFGVEDGSVEGLRAEVRKNMERELKSAIRNRVKSQAIEGLVKANDIDVPAALIDSEIDVLRRQAAQRFGGNEKQALELPRELFEEQAKRRVVVGLLLGEVIRTNELKADEERVKGLIEEMASAYEDPKEVIEFYSKNKELMDNMRNVALEEQAVEAVLAKAKVTEKETTFNELMNQQA
modifications: N-terminal His6 tag

Assays:
anti-His-tag mAb “8-4-4” = format: binding, mouse; conditions: inferred from FRET efficiency curve
[1] = test system: BHQ-10-labeled anti-His-tag mAb “8-4-4”; experiment: Homogeneous His6 detection assay; format: binding, mouse; conditions: for phosphorescence response, in words: increasing protein concentration, TRF after 90 s shaking; for detectability within total assay time, in words: total assay time of less than two minutes
Summary of the method: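 His6-tagged proteins (C- or N-terminal tag, or chemically His6-labeled BSA) in PBS pH 7.4 with 2 mg/mL BSA, or in E. coli lysate. Premixed with EuLH-HHRHH-NH2 donor peptide solution (40 nmol/L), then BHQ-10-labeled antibody solution (80 nmol/L) added. After 90 s shaking, read TRF at ex 370/em 616 nm. Triplicates. LOD is the lowest concentration whose mean exceeds blank plus 3 SD.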

Molecule | affinity to the anti-His-tag antibody, in words (anti-His-tag mAb “8-4-4”) | phosphorescence response, in words ([1]; n = 3) | detectability within total assay time, in words [1] | also measured
HHHHH-NH2 | did not influence the FRET efficiency curve substantially, and therefore also not the affinity | – | – | –
HHEHH-NH2 | full loss of affinity to the anti-His-tag antibody | – | – | –
Bovine serum albumin [BSA, reference compound] | – | no response | – | –
NPP3-His6: recombinant protein with C-terminal His-tag | – | – | could be detected highly significantly and semi-quantitatively | –
HHHHHH-NH2 | strong and specific interaction between the peptide and the antibody | – | – | –
B1 | – | increasing phosphorescence intensities with increasing protein concentration | could be detected highly significantly and semi-quantitatively | detection limit ([1]; mass concentration, sample 50 μL + donor peptide EuLH-HHRHH-NH2 (10 μL, 40 nmol/L) + BHQ-10-mAb (40 μL, 80 nmol/L), PBS pH 7.4 with 2 mg/mL BSA, 90 s, n = 3, background plus 3x SD): 39 mg/L
